# Key:
# Conditions in all cases: stereoisomer not certain
# [1] = target: T1, OR2B3 (Homo sapiens) (UniProt O76000)
# T1 sequence (whole entry): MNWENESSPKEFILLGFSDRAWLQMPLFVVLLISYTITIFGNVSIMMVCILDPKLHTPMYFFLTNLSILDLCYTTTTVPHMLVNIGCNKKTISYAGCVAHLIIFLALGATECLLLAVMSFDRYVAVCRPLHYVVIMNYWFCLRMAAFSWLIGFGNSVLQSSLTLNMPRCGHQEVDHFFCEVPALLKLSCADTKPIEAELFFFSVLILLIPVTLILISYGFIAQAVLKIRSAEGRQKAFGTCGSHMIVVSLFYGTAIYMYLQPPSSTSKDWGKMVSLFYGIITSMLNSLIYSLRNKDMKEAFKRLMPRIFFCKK
# Outline: (§1)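 Assay methods differ from source to source, frequently being transient luciferase assays in mammalian cell lines. For each receptor–molecule pair, the label responsive (active) applies when the original authors judged the measured signal statistically different from baseline, and non-responsive (inactive) applies otherwise.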
# [2] = target: T2, OR2B11 (Homo sapiens) (UniProt Q5JQS5)
# T2 sequence (whole entry): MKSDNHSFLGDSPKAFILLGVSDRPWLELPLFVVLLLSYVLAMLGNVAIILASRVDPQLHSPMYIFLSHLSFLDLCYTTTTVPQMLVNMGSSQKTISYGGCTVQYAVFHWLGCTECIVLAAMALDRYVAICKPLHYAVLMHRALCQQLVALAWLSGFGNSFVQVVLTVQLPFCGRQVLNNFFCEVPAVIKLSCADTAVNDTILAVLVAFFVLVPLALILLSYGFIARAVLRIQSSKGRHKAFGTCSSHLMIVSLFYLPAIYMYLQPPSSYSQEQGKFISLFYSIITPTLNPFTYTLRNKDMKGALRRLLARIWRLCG
# Outline: as §1
# [3] = target: OR2B2 (Homo sapiens) (UniProt Q9GZK3)
# Outline: as §1
# [4] = target: OR2B6 (Homo sapiens) (UniProt P58173)
# Outline: as §1
# [5] = target: T3, OR2C1 (Homo sapiens) (UniProt O95371)
# T3 sequence (whole entry): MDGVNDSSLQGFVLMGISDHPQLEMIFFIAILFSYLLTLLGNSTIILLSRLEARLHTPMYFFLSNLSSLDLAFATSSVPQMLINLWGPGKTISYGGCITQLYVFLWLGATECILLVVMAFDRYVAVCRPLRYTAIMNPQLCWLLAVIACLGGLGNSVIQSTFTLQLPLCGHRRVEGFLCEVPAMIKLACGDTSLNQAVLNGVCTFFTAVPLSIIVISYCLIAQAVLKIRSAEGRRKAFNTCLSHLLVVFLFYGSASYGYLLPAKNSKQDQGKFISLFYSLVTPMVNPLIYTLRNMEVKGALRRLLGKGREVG
# Outline: as §1
# [6] = target: OR2C3 (Homo sapiens) (UniProt Q8N628)
# Outline: as §1
# [7] = target: OR2D2 (Homo sapiens) (UniProt Q9H210)
# Outline: as §1
# [8] = system: OR2BB
# Outline: as §1
# Target sequence in this assay (as listed by the source): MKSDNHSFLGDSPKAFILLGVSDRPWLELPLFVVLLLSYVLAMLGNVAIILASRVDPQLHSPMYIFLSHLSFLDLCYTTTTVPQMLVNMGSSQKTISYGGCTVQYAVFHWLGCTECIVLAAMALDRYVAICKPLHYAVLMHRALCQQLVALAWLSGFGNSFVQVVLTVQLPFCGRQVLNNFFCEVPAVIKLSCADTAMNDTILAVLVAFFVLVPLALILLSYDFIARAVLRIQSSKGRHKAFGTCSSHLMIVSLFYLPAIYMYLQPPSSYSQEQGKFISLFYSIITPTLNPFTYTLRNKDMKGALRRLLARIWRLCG
# [9] = system: OR2BB; remark: listed apart in the source
# Outline: as §1
# [10] = system: OR2BB; remark: listed apart in the source
# Outline: as §1
# Target sequence in this assay (as listed by the source): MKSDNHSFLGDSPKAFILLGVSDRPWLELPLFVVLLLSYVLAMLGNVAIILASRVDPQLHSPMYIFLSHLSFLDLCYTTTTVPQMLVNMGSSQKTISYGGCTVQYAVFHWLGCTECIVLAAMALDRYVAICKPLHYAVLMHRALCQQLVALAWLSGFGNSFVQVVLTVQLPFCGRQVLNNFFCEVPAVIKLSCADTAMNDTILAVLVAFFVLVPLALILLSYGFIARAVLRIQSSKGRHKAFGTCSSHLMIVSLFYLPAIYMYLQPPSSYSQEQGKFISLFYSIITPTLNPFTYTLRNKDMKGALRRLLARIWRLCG
# [11] = system: OR2BB; remark: listed apart in the source
# Outline: as §1
# [12] = system: OR2BB; remark: listed apart in the source
# Outline: as §1
# Target sequence in this assay (as listed by the source): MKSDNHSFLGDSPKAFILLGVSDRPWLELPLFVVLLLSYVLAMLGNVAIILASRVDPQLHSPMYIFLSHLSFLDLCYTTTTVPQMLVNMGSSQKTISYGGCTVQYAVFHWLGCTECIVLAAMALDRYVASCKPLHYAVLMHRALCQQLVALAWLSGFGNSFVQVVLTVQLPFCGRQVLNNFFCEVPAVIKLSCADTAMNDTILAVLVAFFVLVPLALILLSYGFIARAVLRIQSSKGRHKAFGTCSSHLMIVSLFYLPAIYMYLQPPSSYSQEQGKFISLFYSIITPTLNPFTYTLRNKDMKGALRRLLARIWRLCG
# [13] = system: OR2C1
# Outline: as §1
# Target sequence in this assay (as listed by the source): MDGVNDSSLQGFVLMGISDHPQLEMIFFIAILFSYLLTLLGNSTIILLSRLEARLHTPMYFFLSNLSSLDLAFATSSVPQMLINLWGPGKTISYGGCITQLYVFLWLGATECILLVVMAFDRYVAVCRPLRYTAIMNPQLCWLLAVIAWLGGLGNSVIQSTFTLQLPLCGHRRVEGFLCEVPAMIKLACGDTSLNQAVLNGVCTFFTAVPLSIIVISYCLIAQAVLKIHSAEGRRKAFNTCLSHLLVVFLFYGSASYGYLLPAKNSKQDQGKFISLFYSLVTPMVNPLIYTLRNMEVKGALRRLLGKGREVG
# [14] = system: OR2C1; remark: listed apart in the source
# Outline: as §1
# Target sequence in this assay (as listed by the source): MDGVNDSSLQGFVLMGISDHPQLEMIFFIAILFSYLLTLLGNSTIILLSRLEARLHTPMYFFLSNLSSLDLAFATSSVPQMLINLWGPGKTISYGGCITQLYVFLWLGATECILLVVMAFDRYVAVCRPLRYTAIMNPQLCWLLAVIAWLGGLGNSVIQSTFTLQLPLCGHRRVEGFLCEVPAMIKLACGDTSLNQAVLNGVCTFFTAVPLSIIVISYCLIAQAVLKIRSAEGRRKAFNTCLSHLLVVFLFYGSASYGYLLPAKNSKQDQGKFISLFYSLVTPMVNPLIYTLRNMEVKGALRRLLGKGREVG
# [15] = system: OR2C1; remark: listed apart in the source
# Outline: as §1
# Target sequence in this assay (as listed by the source): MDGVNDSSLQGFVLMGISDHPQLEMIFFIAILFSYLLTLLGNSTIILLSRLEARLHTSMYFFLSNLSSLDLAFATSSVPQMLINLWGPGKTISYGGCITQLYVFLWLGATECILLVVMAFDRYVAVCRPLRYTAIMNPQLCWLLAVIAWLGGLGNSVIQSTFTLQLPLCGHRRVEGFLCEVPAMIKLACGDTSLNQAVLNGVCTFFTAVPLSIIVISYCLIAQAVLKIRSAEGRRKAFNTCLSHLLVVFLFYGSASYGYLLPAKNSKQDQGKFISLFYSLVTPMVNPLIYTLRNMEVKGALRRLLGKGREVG
# [16] = system: OR2C1; remark: listed apart in the source
# Outline: as §1
# Target sequence in this assay (as listed by the source): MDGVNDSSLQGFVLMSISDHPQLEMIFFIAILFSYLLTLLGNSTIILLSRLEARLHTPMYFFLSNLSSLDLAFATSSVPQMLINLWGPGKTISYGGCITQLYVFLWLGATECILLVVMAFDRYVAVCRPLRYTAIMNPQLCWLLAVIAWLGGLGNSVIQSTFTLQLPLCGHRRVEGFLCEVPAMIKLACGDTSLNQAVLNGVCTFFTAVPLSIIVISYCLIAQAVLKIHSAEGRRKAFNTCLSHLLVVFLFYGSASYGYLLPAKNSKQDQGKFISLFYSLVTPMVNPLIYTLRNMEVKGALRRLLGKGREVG
# [17] = system: OR2C1; remark: listed apart in the source
# Outline: as §1
# Target sequence in this assay (as listed by the source): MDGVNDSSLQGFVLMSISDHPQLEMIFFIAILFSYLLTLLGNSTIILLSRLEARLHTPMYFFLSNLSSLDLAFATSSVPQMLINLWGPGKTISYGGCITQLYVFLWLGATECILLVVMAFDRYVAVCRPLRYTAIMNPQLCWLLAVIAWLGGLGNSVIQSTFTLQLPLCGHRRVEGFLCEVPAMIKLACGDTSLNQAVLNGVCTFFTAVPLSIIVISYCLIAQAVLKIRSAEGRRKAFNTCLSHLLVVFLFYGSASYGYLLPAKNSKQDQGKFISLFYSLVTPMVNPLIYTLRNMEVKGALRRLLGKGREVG
# [18] = system: OR2C1; remark: listed apart in the source
# Outline: as §1
# Target sequence in this assay (as listed by the source): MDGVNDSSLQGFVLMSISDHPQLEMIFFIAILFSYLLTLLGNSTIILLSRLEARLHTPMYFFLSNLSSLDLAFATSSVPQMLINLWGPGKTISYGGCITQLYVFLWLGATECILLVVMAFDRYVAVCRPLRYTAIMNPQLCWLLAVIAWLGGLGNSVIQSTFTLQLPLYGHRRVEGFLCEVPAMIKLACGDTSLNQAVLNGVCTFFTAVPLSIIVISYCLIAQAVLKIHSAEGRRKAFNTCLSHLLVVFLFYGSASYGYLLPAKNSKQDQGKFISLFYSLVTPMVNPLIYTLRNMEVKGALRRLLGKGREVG
# [19] = system: OR2C3
# Outline: as §1
# Target sequence in this assay (as listed by the source): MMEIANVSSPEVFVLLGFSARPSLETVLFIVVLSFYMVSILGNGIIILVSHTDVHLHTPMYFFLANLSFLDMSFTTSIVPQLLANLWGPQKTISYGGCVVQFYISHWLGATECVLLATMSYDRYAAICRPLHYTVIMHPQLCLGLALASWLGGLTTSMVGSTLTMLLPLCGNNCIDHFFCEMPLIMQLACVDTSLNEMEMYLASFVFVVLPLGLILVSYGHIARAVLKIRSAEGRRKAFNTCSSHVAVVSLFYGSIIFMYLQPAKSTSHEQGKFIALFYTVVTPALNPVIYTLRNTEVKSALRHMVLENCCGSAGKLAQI
# [20] = system: OR2C3; remark: listed apart in the source
# Outline: as §1
# Target sequence in this assay (as listed by the source): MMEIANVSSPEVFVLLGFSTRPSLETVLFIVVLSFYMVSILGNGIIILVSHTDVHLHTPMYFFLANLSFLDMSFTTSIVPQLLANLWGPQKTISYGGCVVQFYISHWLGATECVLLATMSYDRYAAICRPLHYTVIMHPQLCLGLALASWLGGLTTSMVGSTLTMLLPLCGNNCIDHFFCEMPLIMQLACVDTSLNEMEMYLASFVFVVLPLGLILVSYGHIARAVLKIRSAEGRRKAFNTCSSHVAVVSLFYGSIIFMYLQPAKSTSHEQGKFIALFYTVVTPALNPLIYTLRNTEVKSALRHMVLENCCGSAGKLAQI
# OR2B6 (Homo sapiens), sequence (P58173 whole entry): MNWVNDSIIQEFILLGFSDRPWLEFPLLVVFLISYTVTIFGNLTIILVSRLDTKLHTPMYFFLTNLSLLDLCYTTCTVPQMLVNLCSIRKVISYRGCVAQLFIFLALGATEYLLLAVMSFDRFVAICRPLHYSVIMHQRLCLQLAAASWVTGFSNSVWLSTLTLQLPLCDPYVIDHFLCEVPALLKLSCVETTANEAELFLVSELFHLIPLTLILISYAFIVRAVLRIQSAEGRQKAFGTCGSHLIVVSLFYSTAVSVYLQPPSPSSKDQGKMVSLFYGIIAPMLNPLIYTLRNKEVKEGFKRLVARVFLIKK
# OR2D2 (Homo sapiens), sequence (Q9H210 whole entry): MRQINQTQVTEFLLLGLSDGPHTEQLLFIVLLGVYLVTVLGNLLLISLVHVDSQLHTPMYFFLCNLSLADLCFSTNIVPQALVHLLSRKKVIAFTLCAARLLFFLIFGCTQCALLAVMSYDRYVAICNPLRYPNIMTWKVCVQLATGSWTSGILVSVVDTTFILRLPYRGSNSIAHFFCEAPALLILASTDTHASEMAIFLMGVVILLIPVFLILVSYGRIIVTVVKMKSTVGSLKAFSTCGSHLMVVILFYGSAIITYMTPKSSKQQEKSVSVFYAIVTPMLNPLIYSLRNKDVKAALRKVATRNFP
# OR2B2 (Homo sapiens), sequence (Q9GZK3 whole entry): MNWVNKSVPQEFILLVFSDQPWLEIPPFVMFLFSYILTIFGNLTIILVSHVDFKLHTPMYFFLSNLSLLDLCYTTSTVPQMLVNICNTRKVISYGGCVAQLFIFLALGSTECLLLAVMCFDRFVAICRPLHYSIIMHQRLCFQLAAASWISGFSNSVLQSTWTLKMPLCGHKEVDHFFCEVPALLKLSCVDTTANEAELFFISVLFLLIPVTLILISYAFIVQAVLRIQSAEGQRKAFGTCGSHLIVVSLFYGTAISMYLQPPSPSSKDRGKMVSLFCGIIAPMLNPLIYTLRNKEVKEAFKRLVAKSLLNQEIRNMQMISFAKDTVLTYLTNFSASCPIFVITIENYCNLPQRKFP
# OR2C3 (Homo sapiens), sequence (Q8N628 whole entry): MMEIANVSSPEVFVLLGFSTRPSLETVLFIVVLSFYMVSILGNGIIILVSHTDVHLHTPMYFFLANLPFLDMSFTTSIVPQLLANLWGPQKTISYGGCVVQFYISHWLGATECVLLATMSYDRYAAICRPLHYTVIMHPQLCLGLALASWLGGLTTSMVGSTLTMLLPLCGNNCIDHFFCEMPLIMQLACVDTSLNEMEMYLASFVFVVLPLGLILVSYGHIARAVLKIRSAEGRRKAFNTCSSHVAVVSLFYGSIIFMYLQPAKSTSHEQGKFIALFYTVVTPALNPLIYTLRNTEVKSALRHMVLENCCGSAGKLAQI
compound,measurement,setting,value
C=CCc1ccc(OC)cc1,odorant receptor agonist call,[1],inactive
Cc1c([N+](=O)[O-])c(C)c([N+](=O)[O-])c(C(C)(C)C)c1[N+](=O)[O-],odorant receptor agonist call,[2],inactive
same,odorant receptor agonist call,[3],inactive
same,odorant receptor agonist call,[4],inactive
same,odorant receptor agonist call,[5],inactive
same,odorant receptor agonist call,[6],inactive
same,odorant receptor agonist call,[7],inactive
O=CC=Cc1ccccc1,odorant receptor agonist call,[2],active
same,odorant receptor agonist call,[1],inactive
same,odorant receptor agonist call,[8],inactive
same,odorant receptor agonist call,[9],inactive
same,odorant receptor agonist call,[10],inactive
same,odorant receptor agonist call,[11],inactive
same,odorant receptor agonist call,[12],active
same,odorant receptor agonist call,[13],inactive
same,odorant receptor agonist call,[14],inactive
same,odorant receptor agonist call,[15],inactive
same,odorant receptor agonist call,[16],inactive
same,odorant receptor agonist call,[17],active
same,odorant receptor agonist call,[18],active
C=CCOC(=O)Cc1ccccc1,odorant receptor agonist call,[2],inactive
same,odorant receptor agonist call,[3],inactive
same,odorant receptor agonist call,[1],inactive
same,odorant receptor agonist call,[4],inactive
same,odorant receptor agonist call,[8],inactive
same,odorant receptor agonist call,[10],inactive
same,odorant receptor agonist call,[5],inactive
same,odorant receptor agonist call,[14],inactive
same,odorant receptor agonist call,[19],inactive
same,odorant receptor agonist call,[20],inactive
same,odorant receptor agonist call,[7],inactive
C=CCc1ccccc1,odorant receptor agonist call,[5],inactive
O=c1cc(O)c2ccccc2o1,odorant receptor agonist call,[5],inactive
O=Cc1ccccc1,odorant receptor agonist call,[1],inactive
CCC1CCC(=O)O1 (stereo not given),odorant receptor agonist call,[5],inactive

# Source: the M2OR odorant receptor database
